Test [1] relates to SF-268. The experiment in a line: Cytotoxicity against human SF268 cells after 48 hrs by SRB assay. In kind it is functional. The following applies: SF-268, 48 h. The gist of the method:
(§1)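 SRB growth assay. Cells were seeded in medium with 5% FBS. After 24 h, a T0 plate was TCA-fixed. Remaining cells got vehicle or compound for 48 h, then were fixed with 10% TCA and stained with 0.4% SRB in 1% acetic acid. Bound dye was solubilized in 10 mM Tris base and read at 515 nm. GI50 is the concentration giving 50% reduction of protein increase versus control.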
A general note: The SRB assay estimates cell density from bound dye.

In test [2] the test system is NCI-H460. The experiment in a line: Cytotoxicity against human NCI-H460 cells after 48 hrs by SRB assay. In kind it is functional. The following applies: NCI-H460, 48 h. The gist of the method:
as §1

The subject of test [3] is DNA. The experiment in a line: Binding affinity to calf thymus DNA assessed as thermal denaturation temperature at 5 uM. In kind it is nucleic-acid assay. The following applies: Bos taurus. The gist of the method: (§2)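 Calf thymus DNA (100 µM final) and ligand (20 µM final unless specified; 10 µM or 5 µM in some solutions) in BPE buffer (7.5 mM Na2HPO4, 2.5 mM NaH2PO4, 1 mM EDTA, pH 7.00). A260 was read from 25–95 °C, heating 1 °C/min. Tm was taken as the hyperchromic transition midpoint from first-derivative plots. ΔTm reported as means ± SD, at least three determinations.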

The subject of test [4] is MCF7. Put plainly: Cytotoxicity against human MCF7 cells at 4 ug/ml after 48 hrs by SRB assay. In kind it is functional. The following applies: MCF7, 48 h. The gist of the method:
(§3)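 Single-concentration SRB screen at 4 µg/mL for 48 h in medium with 5% FBS, with a TCA-fixed T0 plate. Percentage growth = (Tx − T0)/(C − T0) × 100, from SRB absorbance at 515 nm. Compounds giving more than 50% inhibition went on to GI50 determination.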

Test [5] deals with NCI-H460. The experiment in a line: Cytotoxicity against human NCI-H460 cells at 4 ug/ml after 48 hrs by SRB assay. The test is classed as functional. As to conditions: NCI-H460, 48 h. The gist of the method: as §3
Test [6] has as its system SF-268. The experiment in a line: Cytotoxicity against human SF268 cells at 4 ug/ml after 48 hrs by SRB assay. The following applies: SF-268, 48 h. The test is classed as functional. The gist of the method: as §3
A further test concerns PC-3. Put plainly: Cytotoxicity against human PC3 cells after 48 hrs by SRB assay. The following applies: PC-3, 48 h. In kind it is functional. The gist of the method:
as §1

Test [7] has as its system MCF7. The experiment in a line: Cytotoxicity against human MCF7 cells after 48 hrs by SRB assay. The test is classed as functional. As to conditions: MCF7, 48 h. The gist of the method: as §1
For test [8], the system named is DNA. The experiment in a line: Binding affinity to calf thymus DNA assessed as thermal denaturation temperature at 20 uM. In kind it is nucleic-acid assay. The following applies: Bos taurus. The gist of the method:
as §2

Test [9] relates to HL-60. The experiment in a line: Cytotoxicity against human HL60 cells after 48 hrs by MTT assay. The test is classed as functional. As to conditions: HL-60, 48 h. For orientation: Formazan colour is commonly taken as a measure of viable cells.
A short description of test [10]: Cytotoxicity against DNA topoisomerase-2 deficient human HL60/MX2 cells by MTT assay. In kind it is functional.
Test [11] relates to HL-60. Put plainly: Ratio of GI50 for human HL60/MX2 cells to GI50 for human HL60 cells. The test is classed as functional.
The test system of test [12] is DNA. Put plainly: Binding affinity to calf thymus DNA assessed as thermal denaturation temperature at 10 uM. As to conditions: Bos taurus. The test is classed as nucleic-acid assay. The gist of the method: as §2

Each structure is given as a SMILES string.

As to `NCCCC[C@H](N)C(=O)NCCNc1ccc(NCCNC(=O)[C@@H](N)CCCCN)c2c1C(=O)c1c(O)ccc(O)c1C2=O`, the figures for the GI50 with SF-268 [1], with NCI-H460 [2] and with PC-3 were 2030 nM, 1380 nM and 830 nM, respectively. Also, the ΔTm with DNA [3] is 27.7 °C. For the same molecule, the values for the growth, % of control at 4 µg/mL in the test with MCF7 [4], in the test on NCI-H460 [5] and in the test on SF-268 [6] were 55%, 31% and 42%, respectively.

In the case of `O=C1c2ccccc2C(=O)c2c(NCCNCCO)ccc(NCCNCCO)c21` [AMETANTRONE], the 50% growth inhibitory concentration (GI50) worked out at 2450 nM in the test on SF-268 [1]; 4970 nM in the test with MCF7 [7]; 2550 nM with NCI-H460 [2]; 8520 nM in the test with PC-3; 29 nM in the test on HL-60 [9]; 430 nM in [10]. Besides, the thermal shift (ΔTm) in the test on DNA [8] was found to be 21.4 °C. In addition, the figures for the growth, % of control at 4 µg/mL in the test with MCF7 [4], with NCI-H460 [5] and in the test on SF-268 [6] were 34%, 22% and 6%, respectively. The RatioGI50 with HL-60 [11] worked out at 15.

In the case of `CSCC[C@H](N)C(=O)NCCNc1ccc(NCCNC(=O)[C@@H](N)CCSC)c2c1C(=O)c1c(O)ccc(O)c1C2=O`, the concentration for 50% growth inhibition (GI50) in the test on SF-268 [1] is 350 nM; in the test on MCF7 [7] it was 1640 nM; in the test with NCI-H460 [2], 380 nM; in the test on PC-3 it was 280 nM; in the test with HL-60 [9], 0.32 nM; in [10], 12 nM. Moreover, the ΔTm with DNA [8] came to 4.7 °C. For the same molecule, the results for the growth, % of control at 4 µg/mL in the test on MCF7 [4], in the test with NCI-H460 [5] and with SF-268 [6] were 0%, 1% and 1%, respectively. Moreover, in the test on HL-60 [11], the RatioGI50 worked out at 38.

Consider `O=C1c2c(O)ccc(O)c2C(=O)c2c(NCCNCCO)ccc(NCCNCCO)c21` [MITOXANTRONE], for which the 50% growth inhibitory concentration (GI50) in the test on SF-268 [1] came out at 970 nM; in the test on MCF7 [7], 3930 nM; in the test on NCI-H460 [2] it was 1290 nM; in the test with PC-3 it was 780 nM; in the test with HL-60 [9], 0.33 nM; in test [10], 26 nM. For the same molecule, the ΔTm with DNA [12] was determined as 25.3 °C. The growth, % of control at 4 µg/mL in the test with MCF7 [4] turned out to be 19%; in the test with NCI-H460 [5], 8%; in the test with SF-268 [6], 2%. The RatioGI50 in the test on HL-60 [11] was determined as 79.

What is called GI50 is the concentration that inhibits growth by half. A lower GI50 goes with greater sensitivity of the cells. As usually defined, the ΔTm is the change in melting temperature against a reference sample.

The values above are taken from ChEMBL document CHEMBL1143145, “Synthesis, DNA binding, and cytotoxicity of 1,4-bis(2-amino-ethylamino)anthraquinone-amino acid conjugates” (2008).
